# Activity calls are given as the source filed them.
# Tests used:
# [1] = tested on: Rattus norvegicus; test: Toxicity in arthritic Wistar rat assessed as gastric ulcerogenic response at 10 mg/kg, po; assay type: organism-based, Stomach; parameters: dose 10 mg/kg, route oral; details: in vivo
# Summary of the method: (§1)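 Arthritis induced as for adjuvant model. Two days later rats fasted overnight, then dosed orally (10 ml/kg) or with vehicle; indomethacin 10 mg/kg po as positive control. Rats killed 4 h later, stomachs opened along greater curvature. Ulcer index taken as summed lesion length (mm) in gastric mucosa.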
# [2] = tested on: Rattus norvegicus; test: Antiinflammatory activity against Freund's adjuvant-induced arthritis in Wistar rat assessed as reduction in paw width at 10 mg/kg, po; assay type: functional, organism-based; parameters: dose 10 mg/kg
# Summary of the method: (§2)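 Arthritis induced by Freund's adjuvant injected into right paw; after 3 days paw height, paw width and joint width re-measured (day 0) and rats randomised. Dosed once daily for 3 further days (days 1–3), orally at 10 ml/kg or ip at 2 ml/kg, in vehicle 10% DMSO/10% Tween 80/80% water. Measurements taken at baseline, day 0 and days 1–4, compared with vehicle group.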
# [3] = tested on: Rattus norvegicus; test: Antiinflammatory activity against Freund's adjuvant-induced arthritis in Wistar rat assessed as reduction in paw height at 100 mg/kg, ip; assay type: functional, organism-based; parameters: dose 100 mg/kg; summary of the method: as §2
# [4] = tested on: Rattus norvegicus; test: Antiinflammatory activity in Wistar rat assessed as reduction of carrageenan-induced paw oedema; assay type: functional, organism-based
# Summary of the method: (§3)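 Overnight-fasted rats dosed orally (10, 50, 100 mg/kg/10 ml) or with vehicle before carrageenan injection into the footpad. Equal volume of saline injected into left hindpaw. Rats killed 4 h later and hind paws cut and weighed. Oedema taken as right minus left paw weight; means ± SEM versus vehicle.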
# [5] = tested on: Rattus norvegicus; test: Antinociceptive activity in Wistar rat assessed as increase in latency time at 50 mg/kg, ip; assay type: functional, organism-based; parameters: dose 50 mg/kg
# Summary of the method: (§4)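 Freund's adjuvant-arthritic rats given ip dosing (10 ml/kg) or vehicle once daily for 4 days. Hot-plate test the day after the last injection at 55 ± 0.5 °C, set for 15–18 s control latency. Latency to hind-paw licking or jump recorded, 60 s cut-off. Each rat tested twice, 30 min apart. Normal rats included as controls.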
# [6] = tested on: Rattus norvegicus; test: Antiinflammatory activity against Freund's adjuvant-induced arthritis in Wistar rat assessed as reduction in paw width at 100 mg/kg, po; assay type: functional, organism-based; parameters: dose 100 mg/kg; summary of the method: as §2
# [7] = tested on: Rattus norvegicus; test: Antiinflammatory activity against Freund's adjuvant-induced arthritis in Wistar rat assessed as reduction in joint width at 50 mg/kg, po; assay type: functional, organism-based; parameters: dose 50 mg/kg; summary of the method: as §2
# [8] = tested on: Rattus norvegicus; test: Antiinflammatory activity against Freund's adjuvant-induced arthritis in Wistar rat assessed as reduction in paw height at 50 mg/kg, po; assay type: functional, organism-based; parameters: dose 50 mg/kg; summary of the method: as §2
# [9] = tested on: Rattus norvegicus; test: Antiinflammatory activity against Freund's adjuvant-induced arthritis in Wistar rat assessed as reduction in joint size at 100 mg/kg, ip; assay type: functional, organism-based; parameters: dose 100 mg/kg; summary of the method: as §2
# [10] = tested on: Rattus norvegicus; test: Antiinflammatory activity against Freund's adjuvant-induced arthritis in Wistar rat assessed as reduction in joint width at 10 mg/kg, po; assay type: functional, organism-based; parameters: dose 10 mg/kg; summary of the method: as §2
# [11] = tested on: Rattus norvegicus; test: Antiinflammatory activity against Freund's adjuvant-induced arthritis in Wistar rat assessed as reduction in paw height at 100 mg/kg, po; assay type: functional, organism-based; parameters: dose 100 mg/kg; summary of the method: as §2
# [12] = tested on: Rattus norvegicus; test: Antinociceptive activity in Wistar rat assessed as increase in latency time at 100 mg/kg, ip; assay type: functional, organism-based; parameters: dose 100 mg/kg; summary of the method: as §4
# [13] = tested on: Rattus norvegicus; test: Toxicity in arthritic Wistar rat assessed as gastric ulcerogenic response at 100 mg/kg, po; assay type: organism-based, Stomach; parameters: dose 100 mg/kg, route oral; details: in vivo; summary of the method: as §1
# [14] = tested on: Rattus norvegicus; test: Antiinflammatory activity against Freund's adjuvant-induced arthritis in Wistar rat assessed as reduction in paw width at 100 mg/kg, ip; assay type: functional, organism-based; parameters: dose 100 mg/kg; summary of the method: as §2
# [15] = tested on: Rattus norvegicus; test: Antiinflammatory activity against Freund's adjuvant-induced arthritis in Wistar rat assessed as reduction in paw height at 10 mg/kg, po; assay type: functional, organism-based; parameters: dose 10 mg/kg; summary of the method: as §2
# [16] = tested on: Rattus norvegicus; test: Antiinflammatory activity against Freund's adjuvant-induced arthritis in Wistar rat assessed as reduction in paw width at 50 mg/kg, po; assay type: functional, organism-based; parameters: dose 50 mg/kg; summary of the method: as §2
# [17] = tested on: Rattus norvegicus; test: Antiinflammatory activity against Freund's adjuvant-induced arthritis in Wistar rat assessed as reduction in joint size at 100 mg/kg, po; assay type: functional, organism-based; parameters: dose 100 mg/kg; summary of the method: as §2
# [18] = tested on: Rattus norvegicus; test: Antiinflammatory activity against carrageenan-induced Wistar rat paw oedema at 10 mg/kg, po; assay type: functional, organism-based; parameters: dose 10 mg/kg; summary of the method: as §3
# [19] = tested on: Rattus norvegicus; test: Antiinflammatory activity against carrageenan-induced Wistar rat paw oedema at 50 mg/kg, po; assay type: functional, organism-based; parameters: dose 50 mg/kg; summary of the method: as §3
# [20] = tested on: Rattus norvegicus; test: Antiinflammatory activity against carrageenan-induced Wistar rat paw oedema at 100 mg/kg, po; assay type: functional, organism-based; parameters: dose 100 mg/kg; summary of the method: as §3
SMILES,Activity [1],Activity [2],Activity [3],Activity [4],Activity [5],Activity [6],Activity [7],Activity [8],Activity [9],Activity [10],Activity [11],Activity [12],Activity [13],Activity [14],Activity [15],Activity [16],Activity [17],Activity [18],Activity [19],Activity [20]
COc1ccc2c(c1)c(CC(=O)O)c(C)n2C(=O)c1ccc(Cl)cc1 [INDOMETHACIN],Toxic,,,,,,,,,,,,,,,,,,,
FC(F)(F)c1ccc(-n2nc3c(c2-c2ccccc2)CCCC3)cc1,,inactive,Active,Dose-dependent effect,Active,inactive,inactive,inactive,Active,inactive,inactive,Active,Non-toxic,Active,inactive,inactive,inactive,,,
FC(F)(F)c1ccnc(-n2nc3c(c2-c2ccccc2)CCCC3)n1,,,Active,,,inactive,,,inactive,,Active,,Non-toxic,Active,,,inactive,inactive,inactive,inactive

# — ChEMBL document CHEMBL1147923, “Synthesis, docking studies and anti-inflammatory activity of 4,5,6,7-tetrahydro-2H-indazole derivatives” (Bioorg Med Chem, 2007)
